Experimental data: ChEMBL document CHEMBL1139400, “Thiadiazolopiperazinyl ureas as inhibitors of fatty acid amide hydrolase” (Bioorg Med Chem Lett, 2008)
Activity calls are given as the source filed them. The calls are words filed in the database; no cut-off is given here.

Molecular target: T1, Fatty-acid amide hydrolase 1 (Rattus norvegicus) (UniProt P97612)
T1 sequence (whole entry): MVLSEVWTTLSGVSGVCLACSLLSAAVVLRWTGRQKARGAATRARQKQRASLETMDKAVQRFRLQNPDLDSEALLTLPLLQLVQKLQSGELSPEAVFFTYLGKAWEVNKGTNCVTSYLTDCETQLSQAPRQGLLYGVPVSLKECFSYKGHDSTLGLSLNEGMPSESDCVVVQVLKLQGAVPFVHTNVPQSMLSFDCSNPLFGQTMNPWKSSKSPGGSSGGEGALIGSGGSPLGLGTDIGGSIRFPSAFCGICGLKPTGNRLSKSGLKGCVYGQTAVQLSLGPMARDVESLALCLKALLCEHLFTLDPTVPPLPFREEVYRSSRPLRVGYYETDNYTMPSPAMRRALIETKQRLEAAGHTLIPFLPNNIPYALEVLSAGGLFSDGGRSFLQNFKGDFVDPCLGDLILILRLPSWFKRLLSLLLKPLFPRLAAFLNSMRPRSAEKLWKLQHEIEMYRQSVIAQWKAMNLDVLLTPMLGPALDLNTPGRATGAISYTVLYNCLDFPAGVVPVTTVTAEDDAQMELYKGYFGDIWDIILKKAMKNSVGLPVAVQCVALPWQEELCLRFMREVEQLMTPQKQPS
Assay: Inhibition of rat FAAH assessed as recovery of enzyme activity at IC80 concentration after 18 hrs at 4 degC by dialysis
Settings: not given

Row | Compound | Activity
1 | O=C(Nc1ccccc1)N1CCN(c2nc(-c3ccccc3)ns2)CC1 | Active

System: not listed separately
Assay: Oral bioavailability in rat at 10 mg/kg
Format: ADME, organism-based
Settings: in vivo

Row | Compound | bioavailability [%]
2 | O=C(Nc1ccccc1)N1CCN(c2nc(-c3ccccc3)ns2)CC1 | 5

System: Rattus norvegicus
Assay: Volume of distribution in rat at 10 mg/kg, po
Format: ADME, organism-based
Design: dose 10 mg/kg, route oral
Settings: in vivo

Row | Compound | Vd [L]
3 | O=C(Nc1ccccc1)N1CCN(c2nc(-c3ccccc3)ns2)CC1 | 45

System: not listed separately
Assay: Clearance in rat at 10 mg/kg, ip
Format: ADME, organism-based
Design: dose 10 mg/kg, route intraperitoneal
Settings: in vivo

Row | Compound | CL/F [mL/min]
4 | O=C(Nc1ccccc1)N1CCN(c2nc(-c3ccccc3)ns2)CC1 | 32

System: not listed separately
Assay: Clearance in rat at 10 mg/kg, po
Format: ADME, organism-based
Design: dose 10 mg/kg, route oral
Settings: in vivo

Row | Compound | CL/F [mL/min]
5 | O=C(Nc1ccccc1)N1CCN(c2nc(-c3ccccc3)ns2)CC1 | 116

System: Rattus norvegicus
Assay: Increase in anandamide levels in rat brain at 20 mg/kg, ip after 4 hrs relative to control
Format: functional
Settings: route intraperitoneal
Summary of the method: (§1)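 Rats dosed at 20 mg/kg i.p.; anandamide levels measured in brain tissue at 4 h post dose, compared with control.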

Row | Compound | fold change (FC)
6 | O=C(Nc1ccccc1)N1CCN(c2nc(-c3ccccc3)ns2)CC1 | 1.4

System: not listed separately
Assay: Cmax in rat at 10 mg/kg, po
Format: ADME, organism-based
Design: dose 10 mg/kg, route oral
Settings: in vivo

Row | Compound | Cmax [µM]
7 | O=C(Nc1ccccc1)N1CCN(c2nc(-c3ccccc3)ns2)CC1 | 0.301

System: Rattus norvegicus
Assay: Ex vivo inhibition of FAAH in rat brain assessed as recovered enzyme activity at 20 mg/kg, ip after 24 hrs relative to control
Format: functional
Design: scale not given: the % may be the effect or the level left
Settings: route intraperitoneal
Summary of the method: (§2)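 Rats dosed once at 20 mg/kg i.p.; brains removed at time points up to 24 h and FAAH activity measured ex vivo, expressed relative to untreated animals.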

Row | Compound | Activity [%]
8 | O=C(Nc1ccccc1)N1CCN(c2nc(-c3ccccc3)ns2)CC1 | 25

System: not listed separately
Assay: Cmax in rat plasma at 20 mg/kg, ip
Format: ADME, organism-based
Design: dose 20 mg/kg, route intraperitoneal
Settings: not given

Row | Compound | Cmax [µM]
9 | O=C(Nc1ccccc1)N1CCN(c2nc(-c3ccccc3)ns2)CC1 | 26.9

System: not listed separately
Assay: Half life in rat plasma at 10 mg/kg, po
Format: ADME, organism-based
Design: dose 10 mg/kg, route oral
Settings: not given

Row | Compound | half-life [h]
10 | O=C(Nc1ccccc1)N1CCN(c2nc(-c3ccccc3)ns2)CC1 | 4.4

System: not listed separately
Assay: Cmax in rat brain at 20 mg/kg, ip
Format: ADME, organism-based
Design: dose 20 mg/kg, route intraperitoneal
Settings: not given

Row | Compound | Cmax [µM]
11 | O=C(Nc1ccccc1)N1CCN(c2nc(-c3ccccc3)ns2)CC1 | 6.04

Organism: Rattus norvegicus
Assay: Inhibition of rat liver esterase assessed as ester (4-nitrophenyl-acetate) hydrolysis at 10 uM after 30 mins
Design: scale not given: the % may be the effect or the level left
Settings: not given
Summary of the method: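 Rat liver microsomes; carboxylesterase activity read as change in rate of 4-nitrophenyl-acetate hydrolysis; compound at 10 with 30 min preincubation; DMSO vehicle control; % relative activity.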

Row | Compound | Activity
12 | O=C(Nc1ccccc1)N1CCN(c2nc(-c3ccccc3)ns2)CC1 | inactive
13 | O=C(CCCCCCc1ccccc1)c1ncc(-c2ccccn2)o1 | Active
14 | NC(=O)c1cccc(-c2cccc(OC(=O)NC3CCCCC3)c2)c1 | 40%

System: not listed separately
Assay: Mean retention time in rat at 10 mg/kg, ip
Format: ADME, organism-based
Design: dose 10 mg/kg, route intraperitoneal
Settings: in vivo

Row | Compound | MRT [h]
15 | O=C(Nc1ccccc1)N1CCN(c2nc(-c3ccccc3)ns2)CC1 | 2.25

Molecular target: T1, Fatty-acid amide hydrolase 1 (Rattus norvegicus)
Assay: Inhibition of rat FAAH assessed as recovery of enzyme activity at IC80 concentration after 18 hrs at 22 degC by dialysis
Settings: not given

Row | Compound | Activity
16 | O=C(Nc1ccccc1)N1CCN(c2nc(-c3ccccc3)ns2)CC1 | inactive

System: not listed separately
Assay: Tmax in rat brain at 20 mg/kg, ip
Format: ADME, organism-based
Design: dose 20 mg/kg, route intraperitoneal
Settings: not given

Row | Compound | Tmax [h]
17 | O=C(Nc1ccccc1)N1CCN(c2nc(-c3ccccc3)ns2)CC1 | 2

System: not listed separately
Assay: Half life in rat plasma at 10 mg/kg, ip
Format: ADME, organism-based
Design: dose 10 mg/kg, route intraperitoneal
Settings: not given

Row | Compound | half-life [h]
18 | O=C(Nc1ccccc1)N1CCN(c2nc(-c3ccccc3)ns2)CC1 | 1.57

System: Rattus norvegicus
Assay: Ex vivo inhibition of FAAH in rat brain at 20 mg/kg, ip
Format: functional, organism-based
Design: dose 20 mg/kg
Settings: not given
Summary of the method: as §2

Row | Compound | Activity
19 | O=C(Nc1ccccc1)N1CCN(c2nc(-c3ccccc3)ns2)CC1 | Active

System: Rattus norvegicus
Assay: Increase in anandamide levels in rat brain at 20 mg/kg, ip
Format: functional, organism-based
Design: dose 20 mg/kg
Settings: not given
Summary of the method: as §1

Row | Compound | Activity
20 | O=C(Nc1ccccc1)N1CCN(c2nc(-c3ccccc3)ns2)CC1 | Active

System: Rattus norvegicus
Assay: Volume of distribution in rat at 10 mg/kg, ip
Format: ADME, organism-based
Design: dose 10 mg/kg, route intraperitoneal
Settings: in vivo

Row | Compound | Vd [L]
21 | O=C(Nc1ccccc1)N1CCN(c2nc(-c3ccccc3)ns2)CC1 | 4.6

System: not listed separately
Assay: Tmax in rat at 10 mg/kg, po
Format: ADME, organism-based
Design: dose 10 mg/kg, route oral
Settings: in vivo

Row | Compound | Tmax [h]
22 | O=C(Nc1ccccc1)N1CCN(c2nc(-c3ccccc3)ns2)CC1 | 1.83

System: not listed separately
Assay: Blood-brain barrier coefficient in rat assessed as log of ratio of brain AUC to plasma AUC at 20 mg/kg, ip
Format: ADME, organism-based
Design: dose 20 mg/kg, route intraperitoneal
Settings: not given

Row | Compound | Kp
23 | O=C(Nc1ccccc1)N1CCN(c2nc(-c3ccccc3)ns2)CC1 | 0.042

System: not listed separately
Assay: Volume of distribution in rat at 1 mg/kg, iv
Format: ADME, organism-based
Design: dose 1 mg/kg, route intravenous
Settings: in vivo

Row | Compound | Vd [L]
24 | O=C(Nc1ccccc1)N1CCN(c2nc(-c3ccccc3)ns2)CC1 | 0.57

System: not listed separately
Assay: Mean retention time in rat at 1 mg/kg, iv
Format: ADME, organism-based
Design: dose 1 mg/kg, route intravenous
Settings: in vivo

Row | Compound | MRT [h]
25 | O=C(Nc1ccccc1)N1CCN(c2nc(-c3ccccc3)ns2)CC1 | 0.817

System: not listed separately
Assay: Bioavailability in rat at 10 mg/kg, ip
Format: ADME, organism-based
Settings: in vivo

Row | Compound | bioavailability [%]
26 | O=C(Nc1ccccc1)N1CCN(c2nc(-c3ccccc3)ns2)CC1 | 20

System: not listed separately
Assay: Tmax in rat plasma at 20 mg/kg, ip
Format: ADME, organism-based
Design: dose 20 mg/kg, route intraperitoneal
Settings: not given

Row | Compound | Tmax [h]
27 | O=C(Nc1ccccc1)N1CCN(c2nc(-c3ccccc3)ns2)CC1 | 0.75

Molecular target: T2, Fatty-acid amide hydrolase 1 (Rattus norvegicus, UniProt P97612)
T2 sequence (P97612 whole entry): T1 sequence (whole entry)
Assay: Inhibition of rat FAAH preincubated for 10 mins
Settings: not given

Row | Compound | IC50 [nM]
28 | O=C(Nc1nccnn1)N1CCN(c2nc(-c3ccccc3)ns2)CC1 | 1320
29 | O=C(Nc1cnccn1)N1CCN(c2nc(-c3ccccc3)ns2)CC1 | 10.8

System: not listed separately
Assay: Mean retention time in rat at 10 mg/kg, po
Format: ADME, organism-based
Design: dose 10 mg/kg, route oral
Settings: in vivo

Row | Compound | MRT [h]
30 | O=C(Nc1ccccc1)N1CCN(c2nc(-c3ccccc3)ns2)CC1 | 6.37

System: not listed separately
Assay: Tmax in rat at 10 mg/kg, ip
Format: ADME, organism-based
Design: dose 10 mg/kg, route intraperitoneal
Settings: in vivo

Row | Compound | Tmax [h]
31 | O=C(Nc1ccccc1)N1CCN(c2nc(-c3ccccc3)ns2)CC1 | 0.583

System: not listed separately
Assay: Cmax in rat at 10 mg/kg, ip
Format: ADME, organism-based
Design: dose 10 mg/kg, route intraperitoneal
Settings: in vivo

Row | Compound | Cmax [µM]
32 | O=C(Nc1ccccc1)N1CCN(c2nc(-c3ccccc3)ns2)CC1 | 1.58

System: not listed separately
Assay: Cmax in rat at 1 mg/kg, iv
Format: ADME, organism-based
Design: dose 1 mg/kg, route intravenous
Settings: in vivo

Row | Compound | Cmax [µM]
33 | O=C(Nc1ccccc1)N1CCN(c2nc(-c3ccccc3)ns2)CC1 | 3.06

Molecular target: T3, Fatty-acid amide hydrolase 1 (Homo sapiens, UniProt O00519)
T3 sequence (O00519 whole entry): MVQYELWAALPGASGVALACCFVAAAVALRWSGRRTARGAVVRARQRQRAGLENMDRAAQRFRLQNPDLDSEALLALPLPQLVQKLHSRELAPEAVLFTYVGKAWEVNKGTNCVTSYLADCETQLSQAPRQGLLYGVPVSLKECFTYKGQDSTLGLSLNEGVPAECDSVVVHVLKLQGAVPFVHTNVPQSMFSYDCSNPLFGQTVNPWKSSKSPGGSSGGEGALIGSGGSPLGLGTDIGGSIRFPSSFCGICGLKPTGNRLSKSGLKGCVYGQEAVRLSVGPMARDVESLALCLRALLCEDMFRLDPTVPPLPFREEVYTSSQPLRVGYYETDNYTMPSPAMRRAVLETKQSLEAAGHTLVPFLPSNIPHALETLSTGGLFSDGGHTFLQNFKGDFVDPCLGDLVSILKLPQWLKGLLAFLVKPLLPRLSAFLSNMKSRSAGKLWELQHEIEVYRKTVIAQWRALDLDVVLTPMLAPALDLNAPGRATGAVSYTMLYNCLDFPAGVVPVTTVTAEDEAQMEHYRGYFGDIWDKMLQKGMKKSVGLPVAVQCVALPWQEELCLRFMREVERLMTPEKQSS
Assay: Inhibition of human FAAH preincubated for 10 mins
Settings: not given

Row | Compound | IC50 [nM]
34 | O=C(Nc1nccnn1)N1CCN(c2nc(-c3ccccc3)ns2)CC1 | 2670
35 | O=C(Nc1cnccn1)N1CCN(c2nc(-c3ccccc3)ns2)CC1 | 23

Molecular target: T2, Fatty-acid amide hydrolase 1
Assay: Inhibition of rat FAAH preincubated for 20 mins
Settings: not given

Row | Compound | IC50 [nM]
36 | O=C(Nc1ccccc1)N1CCN(c2nc(-c3ccccc3)ns2)CC1 | 34

System: not listed separately
Assay: Clearance in rat at 1 mg/kg, iv
Format: ADME, organism-based
Design: dose 1 mg/kg, route intravenous
Settings: in vivo

Row | Compound | clearance [mL/min]
37 | O=C(Nc1ccccc1)N1CCN(c2nc(-c3ccccc3)ns2)CC1 | 6

System: not listed separately
Assay: Half life in rat plasma at 1 mg/kg, iv
Format: ADME, organism-based
Design: dose 1 mg/kg, route intravenous
Settings: not given

Row | Compound | half-life [h]
38 | O=C(Nc1ccccc1)N1CCN(c2nc(-c3ccccc3)ns2)CC1 | 0.567
